# Assays:
# Streptococcus pyogenes [1] = assay: In vivo effective dose against experimental infections in rodent caused by Streptococcus pyogenes C203 when administered orally; assay type: functional; conditions: po
# Staphylococcus aureus [2] = assay: In vitro antimicrobial activity against Staphylococcus aureus X1; assay type: functional
# Streptococcus pneumoniae [3] = assay: In vitro antimicrobial activity against Streptococcus pneumoniae; assay type: functional
# Streptococcus pyogenes [4] = assay: Effective dose against Streptococcus pyogenes C203 when administered sc; assay type: functional
# In short: (§1)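 Mouse protection test: infected mice were dosed twice, at 1 and 5 h postinfection, either subcutaneously or orally. […] The result is expressed as ED50 in mg/kg × 2.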
# Haemophilus influenzae [5] = assay: In vitro antimicrobial activity against Haemophilus influenzae.; assay type: functional
# Enterococcus faecium = assay: In vitro antimicrobial activity against Streptococcus faecium X66; assay type: functional, streptococcus fae-cium
# Streptococcus pyogenes [6] = assay: In vivo effective dose against experimental infections in rodent caused by Streptococcus pyogenes C203 when administered sc; assay type: functional
# Streptococcus pyogenes [7] = assay: Effective dose against Streptococcus pyogenes C203 when administered orally; assay type: functional; conditions: po; in short: as §1
# Streptococcus pyogenes [8] = assay: In vitro antimicrobial activity against Streptococcus pyogenes C203; assay type: functional
# Streptococcus pyogenes [9] = assay: Antimicrobial activity against Streptococcus pyogenes C203; assay type: functional
# [10] = system: Staphylococcus epidermidis; assay: In vitro antimicrobial activity against Staphylococcus epidermidis EPI1; assay type: functional
# Streptococcus [11] = assay: In vitro antimicrobial activity against aerobic bacteria Streptococcus B 8; assay type: functional
# Cutibacterium acnes = assay: In vitro antimicrobial activity against anaerobic bacteria propionibacterium acnes 79; assay type: functional
# Staphylococcus aureus [12] = assay: In vitro antimicrobial activity against aerobic bacteria Staphylococcus aureus V140,; assay type: functional
# Clostridium perfringens = assay: In vitro antimicrobial activity against anaerobic bacteria clostridium perfringens 81,; assay type: functional
# [13] = system: Prevotella melaninogenica; assay: In vitro antimicrobial activity against anaerobic bacteria bacteroides melaninogenicus 1856,; assay type: functional
# [14] = system: Staphylococcus epidermidis; assay: In vitro antimicrobial activity against aerobic bacteria Streptococcus epi 270; assay type: functional
# Eikenella corrodens = assay: In vitro antimicrobial activity against anaerobic bacteria bacteroides corrodens 1874; assay type: functional
# Streptococcus pneumoniae [15] = assay: In vitro antimicrobial activity against aerobic bacteria Streptococcus pneumoniae B1-438; assay type: functional, streptococcus pneum
# Staphylococcus aureus [16] = assay: In vitro antimicrobial activity against aerobic bacteria Staphylococcus aureus 513E; assay type: functional
# [17] = system: Fusobacterium necrophorum; assay: In vitro antimicrobial activity against anaerobic bacteria usobacterium necrophorum 6054A; assay type: functional
# Staphylococcus aureus [18] = assay: In vitro antimicrobial activity against aerobic bacteria Staphylococcus aureus V41; assay type: functional
# Bacteroides fragilis [19] = assay: In vitro antimicrobial activity against anaerobic bacteria bacteroides fragilis 111; assay type: functional
# Chlamydia trachomatis = assay: In vitro antimicrobial activity against chlamydia trachomatis.; assay type: functional
# Haemophilus influenzae [20] = assay: In vitro antimicrobial activity against aerobic bacteria Haemophilus influenzae MX366,; assay type: functional
# Clostridium septicum = assay: In vitro antimicrobial activity against anaerobic bacteria clostridium septicum 1128; assay type: functional
# Streptococcus [21] = assay: In vitro antimicrobial activity against aerobic bacteria Streptococcus G Kruder; assay type: functional; conditions: Streptococcus; read-out: MIC
# Bacteroides fragilis [22] = assay: In vitro antimicrobial activity against anaerobic bacteria bacteroides fragilis 1936B,; assay type: functional
# Collinsella aerofaciens [23] = assay: In vitro antimicrobial activity against anaerobic bacteria eubacterium aerofaciens 1235; assay type: functional
# Phocaeicola vulgatus = assay: In vitro antimicrobial activity against anaerobic bacteria bacteroides vulgatus 1211; assay type: functional
# Streptococcus sanguinis = assay: In vitro antimicrobial activity against aerobic bacteria Streptococcus sanguis MX132; assay type: functional
# Streptococcus [24] = assay: In vitro antimicrobial activity against aerobic bacteria Streptococcus C 24; assay type: functional
# Haemophilus influenzae [25] = assay: In vitro antimicrobial activity against aerobic bacteria Haemophilus influenzae 76; assay type: functional
# Streptococcus [26] = assay: In vitro antimicrobial activity against aerobic bacteria Streptococcus D 2041; assay type: functional
# [27] = system: Bacteroides thetaiotaomicron; assay: In vitro antimicrobial activity against anaerobic bacteria bacteroides thetaiotaomicron 1438; assay type: functional
# Staphylococcus aureus [28] = assay: In vitro antimicrobial activity against aerobic bacteria Staphylococcus aureus X400; assay type: functional
# [29] = system: Staphylococcus epidermidis; assay: In vitro antimicrobial activity against aerobic bacteria Streptococcus epi 222; assay type: functional
# Anaerococcus prevotii = assay: In vitro antimicrobial activity against anaerobic bacteria peptococcus prevoti 1281; assay type: functional
# Fusobacterium = assay: In vitro antimicrobial activity against anaerobic bacteria fusobacterium symbiosum 1470; assay type: functional
# Streptococcus [30] = assay: In vitro antimicrobial activity against aerobic bacteria Streptococcus D 9960; assay type: functional
# [31] = system: Haemophilus parainfluenzae; assay: In vitro antimicrobial activity against aerobic bacteria Haemophilus parainfluenzae 9796; assay type: functional
# Clostridioides difficile = assay: In vitro antimicrobial activity against anaerobic bacteria Clostridium difficile 2994; assay type: functional
# [32] = system: Prevotella melaninogenica; assay: In vitro antimicrobial activity against anaerobic bacteria bacteroides melaninogenicus 2736; assay type: functional
# [33] = system: Peptostreptococcus anaerobius; assay: In vitro antimicrobial activity against anaerobic bacteria eubacterium peptostreptococcus anaerobius 1428,; assay type: functional
# Staphylococcus aureus [34] = assay: In vitro antimicrobial activity against aerobic bacteria Staphylococcus aureus V135; assay type: functional
# Streptococcus viridans = assay: In vitro antimicrobial activity against aerobic bacteria Streptococcus viridans 9943; assay type: functional
# Haemophilus influenzae [35] = assay: In vitro antimicrobial activity against aerobic bacteria Haemophilus influenzae 465; assay type: functional
# Streptococcus [36] = assay: In vitro antimicrobial activity against aerobic bacteria Streptococcus B 5; assay type: functional
# Streptococcus [37] = assay: In vitro antimicrobial activity against aerobic bacteria Streptococcus D 8043; assay type: functional
# [38] = system: Peptoniphilus asaccharolyticus; assay: In vitro antimicrobial activity against anaerobic bacteria peptococcus asaccharolyticus 1302; assay type: functional
# [39] = In vitro antimicrobial activity against anaerobic bacteria peptostreptococcus intermedius 1264; assay type: functional
# Bacteroides fragilis [40] = assay: In vitro antimicrobial activity against anaerobic bacteria bacteroides fragilis 1877; assay type: functional
# [41] = system: Peptostreptococcus anaerobius; assay: In vitro antimicrobial activity against anaerobic bacteria peptostreptococcus anaerobius 1428,; assay type: functional
# Collinsella aerofaciens [42] = assay: In vitro antimicrobial activity against anaerobic bacteria aerofaciens 1235; assay type: functional
smiles,measurement,setting,value
CC[C@H]1OC(=O)C[C@@H](O)[C@H](C)[C@@H](O[C@@H]2O[C@H](C)[C@@H](O)[C@H](N(C)C)[C@H]2O)[C@@H](C)C[C@@H](C)C(=O)/C=C/C(C)=C/[C@@H]1CO[C@@H]1O[C@H](C)[C@@H](O)[C@@H](OC)[C@H]1OC,ED50,Streptococcus pyogenes [1],8 mg/kg
same,MIC,Staphylococcus aureus [2],0.25 µg/mL
same,MIC,Streptococcus pneumoniae [3],2 µg/mL
same,ED50,Streptococcus pyogenes [4],0.25 mg/kg
same,MIC,Haemophilus influenzae [5],8 µg/mL
same,MIC,Enterococcus faecium,8 µg/mL
same,ED50,Streptococcus pyogenes [6],1.6 mg/kg
same,ED50,Streptococcus pyogenes [7],1.6 mg/kg
same,MIC,Streptococcus pyogenes [8],0.25 µg/mL
same,MIC,Streptococcus pyogenes [9],8 µg/mL
same,MIC,[10],0.25 µg/mL
CC[C@H]1OC(=O)C[C@@H](O)[C@H](C)[C@@H](O[C@@H]2O[C@H](C)[C@@H](O)[C@H](N(C)C)[C@H]2O)[C@@H](CC=O)C[C@@H](C)C(=O)/C=C/C(C)=C/[C@@H]1CO,MIC,Streptococcus [11],0.5 µg/mL
same,MIC,Cutibacterium acnes,8 µg/mL
same,MIC,Staphylococcus aureus [12],1 µg/mL
same,MIC,Clostridium perfringens,< 0.5 µg/mL
same,ED50,Streptococcus pyogenes [1],102 mg/kg
same,MIC,[13],8 µg/mL
same,MIC,Staphylococcus aureus [2],1 µg/mL
same,MIC,[14],> 128 µg/mL
same,MIC,Eikenella corrodens,32 µg/mL
same,MIC,Streptococcus pneumoniae [3],0.25 µg/mL
same,MIC,Streptococcus pneumoniae [15],> 128 µg/mL
same,MIC,Staphylococcus aureus [16],1 µg/mL
same,MIC,[17],< 0.5 µg/mL
same,ED50,Streptococcus pyogenes [4],97 mg/kg
same,MIC,Haemophilus influenzae [5],2 µg/mL
same,MIC,Staphylococcus aureus [18],2 µg/mL
same,MIC,Bacteroides fragilis [19],32 µg/mL
same,MIC,Chlamydia trachomatis,0.5 µg/mL
same,MIC,Haemophilus influenzae [20],2 µg/mL
same,MIC,Enterococcus faecium,1 µg/mL
same,MIC,Clostridium septicum,4 µg/mL
same,MIC,Streptococcus [21],0.25 µg/mL
same,MIC,Bacteroides fragilis [22],32 µg/mL
same,ED50,Streptococcus pyogenes [6],3.9 mg/kg
same,ED50,Streptococcus pyogenes [7],3.3 mg/kg
same,MIC,Collinsella aerofaciens [23],< 0.5 µg/mL
same,MIC,Phocaeicola vulgatus,32 µg/mL
same,MIC,Streptococcus sanguinis,0.25 µg/mL
same,MIC,Streptococcus [24],0.5 µg/mL
same,MIC,Haemophilus influenzae [25],2 µg/mL
same,MIC,Streptococcus [26],0.5 µg/mL
same,MIC,[27],128 µg/mL
same,MIC,Staphylococcus aureus [28],2 µg/mL
same,MIC,[29],0.25 µg/mL
same,MIC,Anaerococcus prevotii,16 µg/mL
same,MIC,Fusobacterium,< 0.005 µg/mL
same,MIC,Streptococcus [30],1 µg/mL
same,MIC,Streptococcus pyogenes [8],0.25 µg/mL
same,MIC,[31],4 µg/mL
same,MIC,Clostridioides difficile,4 µg/mL
same,MIC,Streptococcus pyogenes [9],0.25 µg/mL
same,MIC,[32],8 µg/mL
same,MIC,[33],32 µg/mL
same,MIC,Staphylococcus aureus [34],1 µg/mL
same,MIC,Streptococcus viridans,> 128 µg/mL
same,MIC,[10],1 µg/mL
same,MIC,Haemophilus influenzae [35],4 µg/mL
same,MIC,Streptococcus [36],1 µg/mL
same,MIC,Streptococcus [37],0.5 µg/mL
same,MIC,[38],2 µg/mL
same,MIC,[39],1 µg/mL
same,MIC,Bacteroides fragilis [40],64 µg/mL
CC[C@H]1OC(=O)C[C@@H](O)[C@H](C)[C@@H](O[C@@H]2O[C@H](C)[C@@H](O[C@H]3C[C@@](C)(O)[C@@H](O)[C@H](C)O3)[C@H](N(C)C)[C@H]2O)[C@@H](CCO)C[C@@H](C)C(=O)/C=C/C(C)=C/[C@@H]1CO[C@@H]1O[C@H](C)[C@@H](O)[C@@H](OC)[C@H]1OC [RELOMYCIN],MIC,Cutibacterium acnes,8 µg/mL
same,MIC,Clostridium perfringens,> 8 µg/mL
same,MIC,[41],> 8 µg/mL
same,ED50,Streptococcus pyogenes [1],> 100 mg/kg
same,MIC,[13],4 µg/mL
same,MIC,Staphylococcus aureus [2],4 µg/mL
same,MIC,Eikenella corrodens,> 8 µg/mL
same,MIC,Streptococcus pneumoniae [3],32 µg/mL
same,MIC,[17],1 µg/mL
same,MIC,Haemophilus influenzae [5],> 128 µg/mL
same,MIC,Bacteroides fragilis [19],4 µg/mL
same,MIC,Chlamydia trachomatis,> 1 µg/mL
same,MIC,Enterococcus faecium,64 µg/mL
same,MIC,Clostridium septicum,8 µg/mL
same,MIC,Bacteroides fragilis [22],8 µg/mL
same,ED50,Streptococcus pyogenes [6],15.4 mg/kg
same,MIC,Phocaeicola vulgatus,> 8 µg/mL
same,MIC,[27],4 µg/mL
same,MIC,Anaerococcus prevotii,> 8 µg/mL
same,MIC,Fusobacterium,4 µg/mL
same,MIC,Streptococcus pyogenes [8],2 µg/mL
same,MIC,Clostridioides difficile,1 µg/mL
same,MIC,[32],8 µg/mL
same,MIC,[10],4 µg/mL
same,MIC,[38],1 µg/mL
same,MIC,Collinsella aerofaciens [42],1 µg/mL
same,MIC,[39],> 8 µg/mL
same,MIC,Bacteroides fragilis [40],> 8 µg/mL
CC[C@H]1OC(=O)C[C@@H](O)[C@H](C)[C@@H](O[C@@H]2O[C@H](C)[C@@H](O)[C@H](N(C)C)[C@H]2O)[C@@H](C)C[C@@H](C)C(=O)/C=C/C(C)=C/[C@@H]1CO,ED50,Streptococcus pyogenes [1],121 mg/kg
same,MIC,Staphylococcus aureus [2],4 µg/mL
same,MIC,Streptococcus pneumoniae [3],4 µg/mL
same,ED50,Streptococcus pyogenes [4],> 30 mg/kg
same,MIC,Haemophilus influenzae [5],4 µg/mL
same,MIC,Enterococcus faecium,4 µg/mL
same,ED50,Streptococcus pyogenes [6],> 30 mg/kg
same,ED50,Streptococcus pyogenes [7],121 mg/kg
same,MIC,Streptococcus pyogenes [8],4 µg/mL
same,MIC,Streptococcus pyogenes [9],4 µg/mL
same,MIC,[10],2 µg/mL
